# Activity calls are given as the source filed them. The rule behind the calls is not given here.
# How the values were obtained:
# [1] = Half life in RPMI media at 10 uM by HPLC analysis; format: physicochemical
# Outline: (§1)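 Compound added from DMSO stock to pre-heated RPMI 1640 (1.8 mL) plus 0.2 mL human AB male serum or FBS, or to 2 mL RPMI alone, at final 1 or 10 μM. Samples analysed by HPLC at pH 9.5 (formic acid/ammonia in acetonitrile/water), with conversion taken from the substrate/internal standard peak ratio. Run in triplicate; half-lives ± SD.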
# [2] = Half life in RPMI media at 1 uM by HPLC analysis; format: physicochemical; outline: as §1
# [3] = Half life in RPMI media at 10 uM by HPLC analysis in presence of fetal bovine serum; format: ADME; details: cattle; outline: as §1
# [4] = Selectivity ratio of IC50 for MEF to IC50 for human Jurkat T cells; format: cell-based; details: mouse (MEF) and human (Jurkat T cells), read-out: Ratio IC50
# Oryctolagus cuniculus = species on record: Oryctolagus cuniculus; assay: Inhibition of cap-independent HCV-IRES-induced translation in rabbit reticulocyte lysate at 500 nM after 1.5 hrs by luciferase reporter gene assay; format: functional
# Outline: (§2)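 Capped bicistronic reporter mRNA: cap-dependent firefly luciferase first cistron, HCV IRES-driven Renilla second cistron. Transcribed in vitro with SP6 from the BamHI-linearised plasmid. 200 ng RNA translated in rabbit reticulocyte lysate with 70 mM KCl, 2 mM DTT, RNasin and compound in DMSO (5% v/v final), 30 °C for 1.5 h. Dual luciferase readout. Duplicates, 4 independent assays, mean IC50 by curve fit.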
# [5] = Binding affinity to eIF4A1/2 in rabbit reticulocyte lysate assessed as inhibition of cap-dependent translation after 1.5 hrs by dual luciferase reporter gene assay; design: species or system Oryctolagus cuniculus; outline: as §2
# [6] = Antiproliferative activity against human Jurkat T cells assessed as DNA synthesis level after 24 hrs by thymidine incorporation assay; format: functional, cell-based
# Outline: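 Cells kept at 37 °C, 5% CO2 with penicillin-streptomycin and 10% FBS. Adherent lines seeded at 2000 cells/well and left to recover overnight; Jurkat seeded at 5000 cells/well with no recovery period. Compound added in DMSO (0.1% final, vehicle-only control) at 0.001–100 nM over 10 wells. DNA synthesis read out after 24 h. Mean IC50 from at least 3 independent assays.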
# [7] = target: T1, DNA polymerase subunit gamma-1 (Homo sapiens, UniProt P54098); assay: Inhibition of DNA polymerase-gamma (unknown origin) assessed as incorporation of Br(d)UTP by colorimetric analysis
# T1 sequence (P54098 whole entry): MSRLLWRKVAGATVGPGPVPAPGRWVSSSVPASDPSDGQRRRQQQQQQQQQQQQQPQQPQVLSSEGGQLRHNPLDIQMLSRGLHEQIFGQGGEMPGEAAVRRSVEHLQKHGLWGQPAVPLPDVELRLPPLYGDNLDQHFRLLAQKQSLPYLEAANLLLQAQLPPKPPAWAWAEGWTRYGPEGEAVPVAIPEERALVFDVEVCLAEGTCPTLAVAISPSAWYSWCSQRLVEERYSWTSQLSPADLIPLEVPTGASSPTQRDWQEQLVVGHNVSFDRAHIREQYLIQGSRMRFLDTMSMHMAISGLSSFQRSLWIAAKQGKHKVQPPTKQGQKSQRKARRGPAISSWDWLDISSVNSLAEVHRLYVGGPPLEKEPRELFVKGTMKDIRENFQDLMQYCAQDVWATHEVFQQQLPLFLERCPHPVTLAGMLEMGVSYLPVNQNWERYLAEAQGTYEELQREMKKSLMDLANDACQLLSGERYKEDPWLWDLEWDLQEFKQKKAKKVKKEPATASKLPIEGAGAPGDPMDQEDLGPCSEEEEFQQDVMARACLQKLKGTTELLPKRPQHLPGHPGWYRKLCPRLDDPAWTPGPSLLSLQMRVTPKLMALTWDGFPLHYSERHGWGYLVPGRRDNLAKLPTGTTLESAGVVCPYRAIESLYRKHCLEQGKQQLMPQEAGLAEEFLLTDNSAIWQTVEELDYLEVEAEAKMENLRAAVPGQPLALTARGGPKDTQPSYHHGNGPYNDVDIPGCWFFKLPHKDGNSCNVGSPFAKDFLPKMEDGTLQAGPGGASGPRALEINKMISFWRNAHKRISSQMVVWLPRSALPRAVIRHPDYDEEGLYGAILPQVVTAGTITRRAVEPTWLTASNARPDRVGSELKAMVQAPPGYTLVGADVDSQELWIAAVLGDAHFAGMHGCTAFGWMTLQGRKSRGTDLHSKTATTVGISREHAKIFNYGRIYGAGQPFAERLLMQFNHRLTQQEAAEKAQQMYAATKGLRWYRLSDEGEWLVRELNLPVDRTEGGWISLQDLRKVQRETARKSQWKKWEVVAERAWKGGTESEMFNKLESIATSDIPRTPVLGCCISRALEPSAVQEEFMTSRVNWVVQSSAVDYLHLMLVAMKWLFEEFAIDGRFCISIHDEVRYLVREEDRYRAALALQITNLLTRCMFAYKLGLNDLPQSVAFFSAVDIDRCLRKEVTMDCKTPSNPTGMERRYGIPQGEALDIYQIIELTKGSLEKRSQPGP
smiles,measurement,setting,value
CC(/C=C/C(C)=C/[C@@H]1Cc2nc(cs2)CCCCC(=O)O[C@@H](C)C/C(C)=C/C=C\C(=O)O1)=C\CN(C)C,t1/2,[1],3.25 h
same,t1/2,[2],5.11 h
same,t1/2,[3],12.5 h
same,selectivity ratio,[4],5
same,inhibition,Oryctolagus cuniculus,inactive
same,IC50,[5],21.5 nM
same,IC50,[6],3 nM
same,IC50,[7],3000 nM
